Key:
[1] = target: T1, Prostaglandin G/H synthase 1 (Ovis aries, UniProt P05979); assay: Inhibition of ovine COX1 using arachidonic acid as substrate by chemiluminescence assay
T1 sequence (P05979 whole entry): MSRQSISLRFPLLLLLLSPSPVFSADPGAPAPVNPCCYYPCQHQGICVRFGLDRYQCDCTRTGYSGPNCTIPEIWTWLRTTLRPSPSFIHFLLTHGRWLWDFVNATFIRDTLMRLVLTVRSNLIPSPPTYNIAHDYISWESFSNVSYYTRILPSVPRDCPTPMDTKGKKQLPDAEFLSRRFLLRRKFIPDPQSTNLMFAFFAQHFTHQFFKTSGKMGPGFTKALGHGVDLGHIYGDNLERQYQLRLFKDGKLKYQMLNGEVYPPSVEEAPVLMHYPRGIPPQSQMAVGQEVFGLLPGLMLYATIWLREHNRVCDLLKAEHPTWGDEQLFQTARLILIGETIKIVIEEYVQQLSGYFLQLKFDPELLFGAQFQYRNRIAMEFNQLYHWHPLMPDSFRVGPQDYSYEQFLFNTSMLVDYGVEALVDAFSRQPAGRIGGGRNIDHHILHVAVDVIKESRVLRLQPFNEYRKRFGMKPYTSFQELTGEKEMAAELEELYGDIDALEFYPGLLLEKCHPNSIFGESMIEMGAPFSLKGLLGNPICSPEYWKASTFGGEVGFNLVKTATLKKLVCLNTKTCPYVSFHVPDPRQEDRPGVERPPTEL
Outline: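 Ovine COX-1 chemiluminescent inhibitor screening kit: heme-catalyzed hydroperoxidase activity generates luminescence with a cyclic naphthalene hydrazide and arachidonic acid substrate. Luminescence serves as the index of catalytic activity. IC50 is the concentration giving 50% inhibition of enzyme activity.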

Rattus norvegicus [2] = assay: Antiinflammatory activity in Wistar rat assessed as change in carrageenan-induced hind paw thickness at 3 mg/kg, ip administered 30 mins prior to carrageenan-challenge measured after 1 hr (reference value: 1.84 +/- 0.41 mm); assay type: functional; conditions: route intraperitoneal
Rattus norvegicus [3] = assay: Antiinflammatory activity in Wistar rat assessed as change in carrageenan-induced hind paw thickness at 3 mg/kg, ip administered 30 mins prior to carrageenan-challenge measured after 2 hrs (reference value: 1.86 +/- 0.38 mm); assay type: functional; conditions: route intraperitoneal
Rattus norvegicus [4] = assay: Antiinflammatory activity in Wistar rat assessed as change in carrageenan-induced hind paw thickness at 3 mg/kg, ip administered 30 mins prior to carrageenan-challenge measured after 3 hrs (reference value: 1.78 +/- 0.39 mm); assay type: functional; conditions: route intraperitoneal
Rattus norvegicus [5] = assay: Antiinflammatory activity in Wistar rat assessed as change in carrageenan-induced hind paw thickness at 6 mg/kg, ip administered 30 mins prior to carrageenan-challenge measured after 1 hr (reference value: 1.84 +/- 0.41 mm); assay type: functional; conditions: route intraperitoneal
Rattus norvegicus [6] = assay: Antiinflammatory activity in Wistar rat assessed as change in carrageenan-induced hind paw thickness at 6 mg/kg, ip administered 30 mins prior to carrageenan-challenge measured after 2 hrs (reference value: 1.86 +/- 0.38 mm); assay type: functional; conditions: route intraperitoneal
Rattus norvegicus [7] = assay: Antiinflammatory activity in Wistar rat assessed as change in carrageenan-induced hind paw thickness at 6 mg/kg, ip administered 30 mins prior to carrageenan-challenge measured after 3 hrs (reference value: 1.78 +/- 0.39 mm); assay type: functional; conditions: route intraperitoneal
Mus musculus [8] = assay: Antinociceptive activity in Swiss albino mouse assessed as licking time in primary neurogenic period at 3 mg/kg, ip administered 30 mins prior to formalin-challenge (reference value: 80 +/- 19 seconds); assay type: functional; conditions: route intraperitoneal
Mus musculus [9] = assay: Antinociceptive activity in Swiss albino mouse assessed as licking time in primary neurogenic period at 6 mg/kg, ip administered 30 mins prior to formalin-challenge (reference value: 80 +/- 19 seconds); assay type: functional; conditions: route intraperitoneal
Mus musculus [10] = assay: Antinociceptive activity in Swiss albino mouse assessed as licking time in secondary inflammatory period at 3 mg/kg, ip administered 30 mins prior to formalin-challenge (reference value: 217 +/- 68.5 seconds); assay type: functional; conditions: route intraperitoneal
Mus musculus [11] = assay: Antinociceptive activity in Swiss albino mouse assessed as licking time in secondary inflammatory period at 6 mg/kg, ip administered 30 mins prior to formalin-challenge (reference value: 217 +/- 68.5 seconds); assay type: functional; conditions: route intraperitoneal
Rattus norvegicus [12] = assay: Antiinflammatory activity in Wistar rat assessed as change in carrageenan-induced hind paw thickness at 5 mg/kg, ip administered 30 mins prior to carrageenan-challenge measured after 1 hr (reference value: 1.84 +/- 0.41 mm); assay type: functional; conditions: route intraperitoneal
Rattus norvegicus [13] = assay: Antiinflammatory activity in Wistar rat assessed as change in carrageenan-induced hind paw thickness at 5 mg/kg, ip administered 30 mins prior to carrageenan-challenge measured after 2 hrs (reference value: 1.86 +/- 0.38 mm); assay type: functional; conditions: route intraperitoneal
Rattus norvegicus [14] = assay: Antiinflammatory activity in Wistar rat assessed as change in carrageenan-induced hind paw thickness at 5 mg/kg, ip administered 30 mins prior to carrageenan-challenge measured after 3 hrs (reference value: 1.78 +/- 0.39 mm); assay type: functional; conditions: route intraperitoneal
Mus musculus [15] = assay: Antinociceptive activity in Swiss albino mouse assessed as licking time in primary neurogenic period at 5 mg/kg, ip administered 30 mins prior to formalin-challenge (reference value: 80 +/- 19 seconds); assay type: functional; conditions: route intraperitoneal
Mus musculus [16] = assay: Antinociceptive activity in Swiss albino mouse assessed as licking time in secondary inflammatory period at 5 mg/kg, ip administered 30 mins prior to formalin-challenge (reference value: 217 +/- 68.5 seconds); assay type: functional; conditions: route intraperitoneal

Row | IC50 [1] [µM] | Compound | Activity (Rattus norvegicus [2]) [mm] | Activity (Rattus norvegicus [3]) [mm] | Activity (Rattus norvegicus [4]) [mm] | Activity (Rattus norvegicus [5]) [mm] | Activity (Rattus norvegicus [6]) [mm] | Activity (Rattus norvegicus [7]) [mm] | Time (Mus musculus [8]) [s] | Time (Mus musculus [9]) [s] | Time (Mus musculus [10]) [s] | Time (Mus musculus [11]) [s] | Activity (Rattus norvegicus [12]) [mm] | Activity (Rattus norvegicus [13]) [mm] | Activity (Rattus norvegicus [14]) [mm] | Time (Mus musculus [15]) [s] | Time (Mus musculus [16]) [s]
1 | 50.1 | COc1ccc(-c2nc(SC)nnc2-c2ccc(S(C)(=O)=O)cc2)cc1 | 0.96 | 0.72 | 0.64 | 0.58 | 0.43 | 0.3 | 46 | 49 | 227 | 118 | – | – | – | – | –
2 | 39.5 | CSc1nnc(-c2ccc(S(C)(=O)=O)cc2)c(-c2ccc(Cl)cc2)n1 | 1 | 0.71 | 0.54 | 0.89 | 0.58 | 0.41 | 30 | 37 | 85 | 140 | – | – | – | – | –
3 | 51.6 | CSc1nnc(-c2ccc(S(C)(=O)=O)cc2)c(-c2ccc(F)cc2)n1 | 1.24 | 1.16 | 0.97 | 0.75 | 0.56 | 0.34 | 52 | 34 | 127 | 152 | – | – | – | – | –
4 | 52.4 | CSc1nnc(-c2ccc(S(C)(=O)=O)cc2)c(-c2ccc(C)cc2)n1 | 0.87 | 0.68 | 0.55 | 0.98 | 0.8 | 0.67 | 49 | 61 | 175 | 139 | – | – | – | – | –
5 | 54.4 | CSc1nnc(-c2ccc(S(C)(=O)=O)cc2)c(-c2ccccc2)n1 | 1.45 | 1.77 | 1.19 | 1.09 | 0.94 | 0.83 | 57 | 58 | 133 | 155 | – | – | – | – | –
6 | – | COc1ccc2c(c1)c(CC(=O)O)c(C)n2C(=O)c1ccc(Cl)cc1 [INDOMETHACIN] | – | – | – | – | – | – | – | – | – | – | 1.05 | 0.81 | 0.57 | 45 | 127

Reference: ChEMBL document CHEMBL3102769, “Synthesis, docking simulation, biological evaluations and 3D-QSAR study of 5-Aryl-6-(4-methylsulfonyl)-3-(metylthio)-1,2,4-triazine as selective cyclooxygenase-2 inhibitors” (Bioorg Med Chem, 2014)
